Reference: ChEMBL document CHEMBL5705891, “Small-molecule kinase inhibitors provide insight into Mps1 cell cycle function” (Nat Chem Biol, 2010)
Calls of active or inactive are those of the source. The rule behind the calls is not given here.

Tests used:
[1] = target: Serine/threonine-protein kinase TAO3 (Homo sapiens) (UniProt Q9H2K8); test: Inhibition of TAOK3 (unknown origin) assessed as residual enzyme activity at 10 uM by Ambit kinase binding assay relative to control
[2] = target: MAP kinase-interacting serine/threonine-protein kinase 2 (Homo sapiens) (UniProt Q9HBH9); test: Inhibition of MKNK2 (unknown origin) assessed as residual enzyme activity at 10 uM by Ambit kinase binding assay relative to control
Chain of MAP kinase-interacting serine/threonine-protein kinase 2 (Homo sapiens) (Q9HBH9 whole entry, looked up): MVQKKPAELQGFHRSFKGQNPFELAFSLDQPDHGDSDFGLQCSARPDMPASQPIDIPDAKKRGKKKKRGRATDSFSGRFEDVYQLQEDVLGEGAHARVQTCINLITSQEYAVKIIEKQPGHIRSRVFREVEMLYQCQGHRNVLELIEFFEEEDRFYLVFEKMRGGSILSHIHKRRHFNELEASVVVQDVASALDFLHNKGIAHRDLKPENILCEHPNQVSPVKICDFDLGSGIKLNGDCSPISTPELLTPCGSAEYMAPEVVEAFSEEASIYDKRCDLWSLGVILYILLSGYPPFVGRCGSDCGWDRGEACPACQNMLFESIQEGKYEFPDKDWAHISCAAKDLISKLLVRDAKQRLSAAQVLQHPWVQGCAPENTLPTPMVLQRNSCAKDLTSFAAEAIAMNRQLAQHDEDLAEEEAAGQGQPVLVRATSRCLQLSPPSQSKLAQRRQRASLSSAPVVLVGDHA

[3] = target: Dual specificity protein kinase CLK2 (Homo sapiens) (UniProt P49760); test: Inhibition of CLK2 (unknown origin) assessed as residual enzyme activity at 10 uM by Ambit kinase binding assay relative to control
Chain of Dual specificity protein kinase CLK2 (Homo sapiens) (P49760 whole entry, looked up): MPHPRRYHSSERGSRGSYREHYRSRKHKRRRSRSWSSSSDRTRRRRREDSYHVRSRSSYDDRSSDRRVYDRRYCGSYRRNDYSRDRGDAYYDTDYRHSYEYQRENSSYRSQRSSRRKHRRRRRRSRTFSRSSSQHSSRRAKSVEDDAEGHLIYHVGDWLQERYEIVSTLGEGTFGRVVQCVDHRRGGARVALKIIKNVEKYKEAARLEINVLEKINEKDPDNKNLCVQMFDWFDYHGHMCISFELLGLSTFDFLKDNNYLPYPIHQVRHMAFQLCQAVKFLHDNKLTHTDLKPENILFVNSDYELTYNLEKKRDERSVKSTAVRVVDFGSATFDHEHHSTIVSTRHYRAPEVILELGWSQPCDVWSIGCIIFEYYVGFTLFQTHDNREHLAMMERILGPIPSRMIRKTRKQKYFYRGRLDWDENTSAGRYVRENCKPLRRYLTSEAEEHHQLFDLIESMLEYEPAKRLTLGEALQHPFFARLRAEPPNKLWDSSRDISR

[4] = target: Tyrosine-protein kinase Tec (Homo sapiens) (UniProt P42680); test: Inhibition of TEC (unknown origin) assessed as residual enzyme activity at 10 uM by Ambit kinase binding assay relative to control
[5] = target: Dual specificity mitogen-activated protein kinase kinase 3 (Homo sapiens) (UniProt P46734); test: Inhibition of MEK3 (unknown origin) assessed as residual enzyme activity at 10 uM by Ambit kinase binding assay relative to control
Chain of Dual specificity mitogen-activated protein kinase kinase 3 (Homo sapiens) (P46734 whole entry): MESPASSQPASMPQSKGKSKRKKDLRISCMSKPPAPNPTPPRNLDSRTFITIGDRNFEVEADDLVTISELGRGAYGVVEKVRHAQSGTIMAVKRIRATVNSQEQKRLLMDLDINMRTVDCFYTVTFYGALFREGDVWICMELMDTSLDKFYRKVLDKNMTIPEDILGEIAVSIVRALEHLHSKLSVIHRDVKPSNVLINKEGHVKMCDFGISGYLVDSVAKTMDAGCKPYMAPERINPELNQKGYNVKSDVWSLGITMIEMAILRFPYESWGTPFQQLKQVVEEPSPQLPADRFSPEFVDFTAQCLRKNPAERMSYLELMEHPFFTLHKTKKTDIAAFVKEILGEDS

TERT-RPE1 = test: Induction of aneuploidy in human TERT-RPE1 cells assessed as frequency of non-disjunction events per cell at 10 uM treated for 24 hrs by karyo-typing analysis (reference value: 0.1); type: functional
Method in brief: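 Asynchronous cells were exposed to 10 μM compound for 24 h. Medium was then replaced with medium containing 100 ng/mL colcemid for 2 h to arrest cells in metaphase, after which cells were harvested and karyotyped.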

[6] = target: T1, Insulin-like growth factor 1 receptor (Homo sapiens, UniProt P08069); test: Inhibition of IGF1R (unknown origin) assessed as residual enzyme activity at 10 uM by Ambit kinase binding assay relative to control
T1 sequence (P08069 31-736 limits assumed): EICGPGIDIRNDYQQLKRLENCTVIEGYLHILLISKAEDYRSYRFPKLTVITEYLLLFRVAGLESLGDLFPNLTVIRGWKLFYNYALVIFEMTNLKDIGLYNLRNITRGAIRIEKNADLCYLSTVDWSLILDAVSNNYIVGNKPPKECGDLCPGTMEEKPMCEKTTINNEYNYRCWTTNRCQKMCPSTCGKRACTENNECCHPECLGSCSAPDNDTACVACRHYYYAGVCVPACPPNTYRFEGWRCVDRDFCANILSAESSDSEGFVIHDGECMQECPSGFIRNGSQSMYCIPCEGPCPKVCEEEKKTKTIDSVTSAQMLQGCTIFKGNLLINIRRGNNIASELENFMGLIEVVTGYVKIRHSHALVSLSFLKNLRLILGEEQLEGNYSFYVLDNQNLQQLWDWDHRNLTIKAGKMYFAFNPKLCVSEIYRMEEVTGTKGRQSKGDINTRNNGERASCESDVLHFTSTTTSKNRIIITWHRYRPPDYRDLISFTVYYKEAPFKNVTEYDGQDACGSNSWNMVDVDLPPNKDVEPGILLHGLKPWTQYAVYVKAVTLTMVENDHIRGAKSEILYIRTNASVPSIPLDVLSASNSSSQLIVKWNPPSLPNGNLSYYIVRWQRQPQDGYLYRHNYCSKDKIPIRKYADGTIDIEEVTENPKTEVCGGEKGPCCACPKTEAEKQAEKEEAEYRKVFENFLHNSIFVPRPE
T1 sequence (P08069 741-1367 limits assumed): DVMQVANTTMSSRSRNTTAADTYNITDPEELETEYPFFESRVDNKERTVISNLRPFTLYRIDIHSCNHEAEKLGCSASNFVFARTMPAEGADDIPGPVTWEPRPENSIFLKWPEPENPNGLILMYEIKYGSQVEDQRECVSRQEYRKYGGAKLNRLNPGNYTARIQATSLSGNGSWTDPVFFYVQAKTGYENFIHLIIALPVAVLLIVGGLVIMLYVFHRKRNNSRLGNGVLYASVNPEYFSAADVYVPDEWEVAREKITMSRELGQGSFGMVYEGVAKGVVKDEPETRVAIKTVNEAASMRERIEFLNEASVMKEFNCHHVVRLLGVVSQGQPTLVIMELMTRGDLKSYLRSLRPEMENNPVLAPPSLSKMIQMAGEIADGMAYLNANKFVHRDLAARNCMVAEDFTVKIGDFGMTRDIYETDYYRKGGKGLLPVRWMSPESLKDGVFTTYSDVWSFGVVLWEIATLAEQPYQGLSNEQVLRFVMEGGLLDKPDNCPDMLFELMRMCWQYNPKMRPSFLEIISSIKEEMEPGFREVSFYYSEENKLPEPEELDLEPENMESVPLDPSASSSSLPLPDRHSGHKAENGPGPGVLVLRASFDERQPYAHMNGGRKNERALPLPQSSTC

[7] = target: Dual specificity protein kinase CLK4 (Homo sapiens) (UniProt Q9HAZ1); test: Inhibition of CLK4 (unknown origin) assessed as residual enzyme activity at 10 uM by Ambit kinase binding assay relative to control
UTRM10 = test: Induction of chromosome mis-segregation in UTRM10 cells (unknown origin) expressing LAP-tagged Mps1 M602Q mutant co-transfected with H2B-EYFP at 10 uM by time-lapse microscopy; type: functional, cell-based
Insulin receptor = Insulin receptor (Homo sapiens, UniProt P06213); test: Inhibition of INSR (unknown origin) assessed as residual enzyme activity at 10 uM by Ambit kinase binding assay relative to control
[8] = target: MAP/microtubule affinity-regulating kinase 4 (Homo sapiens) (UniProt Q96L34); test: Inhibition of MARK4 (unknown origin) assessed as residual enzyme activity at 10 uM by Ambit kinase binding assay relative to control
Chain of MAP/microtubule affinity-regulating kinase 4 (Homo sapiens) (Q96L34 whole entry): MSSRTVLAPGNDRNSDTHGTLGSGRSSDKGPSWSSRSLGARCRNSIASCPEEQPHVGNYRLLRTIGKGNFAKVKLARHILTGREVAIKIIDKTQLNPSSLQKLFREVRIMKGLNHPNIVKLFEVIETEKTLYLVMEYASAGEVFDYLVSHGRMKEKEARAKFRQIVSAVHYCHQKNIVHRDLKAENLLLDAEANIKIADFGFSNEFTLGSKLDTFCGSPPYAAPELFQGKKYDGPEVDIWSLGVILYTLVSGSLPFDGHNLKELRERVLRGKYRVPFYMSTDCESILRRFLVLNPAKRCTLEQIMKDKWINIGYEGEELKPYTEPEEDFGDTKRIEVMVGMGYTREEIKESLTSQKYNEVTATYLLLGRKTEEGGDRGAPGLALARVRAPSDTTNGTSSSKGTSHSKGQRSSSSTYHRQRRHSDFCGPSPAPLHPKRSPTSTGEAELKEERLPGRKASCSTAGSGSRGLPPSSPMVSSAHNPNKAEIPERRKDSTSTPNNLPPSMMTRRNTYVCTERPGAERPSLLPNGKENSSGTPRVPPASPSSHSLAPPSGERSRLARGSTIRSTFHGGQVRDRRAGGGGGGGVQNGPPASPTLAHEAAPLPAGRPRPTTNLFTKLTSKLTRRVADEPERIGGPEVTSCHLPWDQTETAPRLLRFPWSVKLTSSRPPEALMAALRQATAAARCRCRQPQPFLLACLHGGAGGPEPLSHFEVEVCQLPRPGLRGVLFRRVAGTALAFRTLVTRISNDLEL

HCT-116 [9] = test: Cytotoxicity against human HCT-116 cells assessed as loss of cell viability at 5 to 10 uM incubated for 10 days by crystal violet staining based assay; type: functional; details: dose 5-10 µM, time 10.0 day
Method in brief: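 Colony outgrowth: cells plated at 200 cells per 60-mm dish, exposed to compound or DMSO vehicle and stained with crystal violet after 10 days. HCT116 grown in McCoy's 5A; A549 and HeLa in DMEM; hTERT-RPE1 in DMEM/F-12. All media had 10% FBS and penicillin/streptomycin, 37°C, 5% CO2. Quantified from 3 independent experiments, mean + SD, Student's t test.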

U2OS [10] = test: Induction of premature entry into anaphase in thymidine-treated human U2OS cells expressing H2B-GFP and Plk4 overexpression measured for 30 mins by time lapse imaging analysis relative to control; type: functional; details: 0.5 h
Method in brief: (§1)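 Doxycycline-inducible Plk4 U2OS cells expressing H2B-GFP were blocked with thymidine for 18 hrs and released into doxycycline (2 μg·ml⁻¹) for 10 hrs. A second 18-hr thymidine block followed, then release for 6 hrs before 5 μM inhibitor, with or without Plk4 induction. Cells were imaged by time-lapse at 37°C, 5% CO₂, timed from NEBD, and bipolar versus multipolar anaphases were scored. Values are mean ± SD of 3 independent experiments.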

HeLa S3 = test: Reversal of nocodazole-induced mitotic arrest in human HeLa S3 cells expressing histone H2B-GFP assessed as nuclear envelope reassembly at 10 uM measured for 20 to 60 mins by immunofluorescence analysis; type: functional, cell-based; details: time 20-60 min
[11] = target: T1, Insulin-like growth factor 1 receptor; test: Binding affinity to IGF1R (unknown origin) assessed as dissociation constant by Ambit kinase binding assay
[12] = target: Tyrosine-protein kinase Fer (Homo sapiens) (UniProt P16591); test: Inhibition of FER (unknown origin) assessed as residual enzyme activity at 10 uM by Ambit kinase binding assay relative to control
Chain of Tyrosine-protein kinase Fer (Homo sapiens) (P16591 whole entry, looked up): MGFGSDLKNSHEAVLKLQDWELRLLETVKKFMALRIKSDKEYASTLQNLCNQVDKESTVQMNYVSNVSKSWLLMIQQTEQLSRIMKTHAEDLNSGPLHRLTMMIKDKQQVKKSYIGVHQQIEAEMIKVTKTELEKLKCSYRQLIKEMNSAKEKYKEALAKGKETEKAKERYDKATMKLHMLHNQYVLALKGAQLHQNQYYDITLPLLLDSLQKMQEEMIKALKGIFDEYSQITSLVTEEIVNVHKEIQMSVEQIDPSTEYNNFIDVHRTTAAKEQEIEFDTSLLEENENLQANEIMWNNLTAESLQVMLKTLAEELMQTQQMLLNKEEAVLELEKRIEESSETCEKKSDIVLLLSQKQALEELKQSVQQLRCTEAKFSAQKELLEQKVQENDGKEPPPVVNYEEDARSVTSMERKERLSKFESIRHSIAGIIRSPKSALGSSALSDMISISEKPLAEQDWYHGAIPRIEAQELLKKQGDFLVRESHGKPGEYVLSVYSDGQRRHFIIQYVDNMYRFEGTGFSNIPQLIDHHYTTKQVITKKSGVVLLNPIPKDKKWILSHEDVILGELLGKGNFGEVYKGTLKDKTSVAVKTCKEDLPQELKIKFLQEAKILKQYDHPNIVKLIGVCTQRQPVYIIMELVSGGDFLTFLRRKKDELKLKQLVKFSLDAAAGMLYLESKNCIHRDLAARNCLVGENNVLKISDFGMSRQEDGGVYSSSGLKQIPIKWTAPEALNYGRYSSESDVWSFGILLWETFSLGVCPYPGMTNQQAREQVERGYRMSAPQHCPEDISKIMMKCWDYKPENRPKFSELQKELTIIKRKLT

HCT-116 [13] = test: Antiproliferative activity against human HCT-116 with BAX-/- cells at 10 uM incubated for 4 days by Syto60 staining based assay; type: functional, cell-based; details: time 4.0 day
Method in brief: (§2)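 Proliferation read by Syto60 nucleic acid stain fluorescence (excitation 635 nm, emission 695 nm) after treatment for up to 96 h. Each time point normalized to its DMSO control. Mean ± SD from 4 independent experiments. Cells kept at 37°C, 5% CO2 in 10% FBS-supplemented medium.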

U2OS [14] = test: Initiation of anaphase in human U2OS cells expressing histone H2B-GFP at 10 uM measured for 20 mins by fluorescence time-lapse microscopy (reference value: 10 %); type: functional
Method in brief: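 U2OS H2B-GFP cells were given DMSO or inhibitor and imaged by fluorescence time-lapse at 37°C, 5% CO₂, one frame every 2 min. NEBD-to-anaphase time was scored for 100 cells per population and plotted as cumulative percentage initiating anaphase.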

U2OS [15] = test: Reversal of paclitaxel-induced mitotic arrest in human U2OS cells assessed as accumulation of 4N phosphorylated Histone H3-negative cells incubated for 16 hrs by flow cytometry; type: functional, cell-based; details: dose 5-10 µM
U2OS [16] = test: Induction of premature entry into anaphase in thymidine-treated human U2OS cells expressing H2B-GFP and Plk4 overexpression assessed as fragmentary divisions into multiple daughter cells measured for 30 mins by time lapse imaging analysis relative to control; type: functional, cell-based; method in brief: as §1
[17] = Inhibition of Mps1 in nocodazole-treated Potoroo PTK2 cells expressing EyFP-tagged human Mad2 assessed as decrease in Mad2 recruitment to kinetochore at 10 uM incubated for 1 hr by fluorescence based imaging analysis relative to nocodazole; parameters: species or system Pt K2; details: Potorous tridactylus
Method in brief: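 PtK2 (male Potorous tridactylus kidney) cells stably expressing human Mad2-EYFP, cultured in Advanced MEM with 2% FBS. Cells were pretreated 1 h with 10 μM inhibitor or DMSO, then given DMSO or nocodazole (200 ng·ml⁻¹). Time-lapse imaging ran at 37°C from NEBD. Kinetochore Mad2-EYFP density was background-corrected and normalized. N=20–29 cells; 95% CI; Student's t test.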

U2OS [18] = test: Antiproliferative activity against human U2OS cells at 10 uM incubated for 4 days by Syto60 staining based assay; type: functional, cell-based; details: time 4.0 day; method in brief: as §2
U2OS [19] = test: Induction of chromosome misalignment in human U2OS cells expressing histone H2B-GFP at 5 to 10 uM treated for 4 hrs followed by MG132 treatment for 30 to 60 mins and subsequent replacement of medium containing MG132 measured after 30 mins by immunofluoresence analysis; type: functional, cell-based; details: dose 5-10 µM, time 4.5-5 hrs
[20] = target: Serine/threonine-protein kinase 33 (Homo sapiens, UniProt Q9BYT3); test: Inhibition of STK33 (unknown origin) assessed as residual enzyme activity at 10 uM by Ambit kinase binding assay relative to control
Chain of Serine/threonine-protein kinase 33 (Q9BYT3 whole entry, looked up): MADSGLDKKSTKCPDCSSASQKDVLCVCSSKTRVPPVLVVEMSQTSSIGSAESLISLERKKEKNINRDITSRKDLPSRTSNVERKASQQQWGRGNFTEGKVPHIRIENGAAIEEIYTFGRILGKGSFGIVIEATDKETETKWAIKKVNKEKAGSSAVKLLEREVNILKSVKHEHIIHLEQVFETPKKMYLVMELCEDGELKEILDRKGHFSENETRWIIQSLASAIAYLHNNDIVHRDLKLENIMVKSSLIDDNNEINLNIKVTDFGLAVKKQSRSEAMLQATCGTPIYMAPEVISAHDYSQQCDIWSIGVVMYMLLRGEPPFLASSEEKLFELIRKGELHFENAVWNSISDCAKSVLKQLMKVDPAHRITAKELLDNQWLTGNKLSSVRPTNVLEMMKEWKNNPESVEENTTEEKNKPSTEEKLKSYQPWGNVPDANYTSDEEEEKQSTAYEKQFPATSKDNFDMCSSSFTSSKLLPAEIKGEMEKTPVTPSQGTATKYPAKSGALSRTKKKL

O=C1c2ccccc2-c2n[nH]c3cccc1c23
Activity [1]: 22% | Activity [2]: 1.9% | Activity [3]: 3.4% | Activity [4]: 28% | Activity [5]: 6%

COc1cc(N2CCC(O)CC2)ccc1Nc1cc(Nc2ccccc2S(=O)(=O)C(C)C)c2cc[nH]c2n1
Activity (TERT-RPE1): 3.3 | Activity [6]: 0.9% | Activity [7]: 18% | Activity (UTRM10): inactive | Activity (Insulin receptor): 0.15% | Activity [8]: 1.2% | Activity (HCT-116 [9]): Active | Activity (U2OS [10]): ~60% | Activity (HeLa S3): Active | Kd [11]: 750 nM | Activity [12]: 16% | Activity (HCT-116 [13]): Active | Activity (U2OS [14]): ~100% | Activity (U2OS [15]): Dose-Dependent Effect | Activity (U2OS [16]): Active | inhibition at 10 µM [17]: 70% | Activity (U2OS [18]): Active | Activity (U2OS [19]): Active | Activity [20]: 12%
